Data as given in ChEMBL document CHEMBL1153005, “Synthesis and biological evaluation of curcumin-like diarylpentanoid analogues for anti-inflammatory, antioxidant and anti-tyrosinase activities” (Eur J Med Chem, 2009).

Columns and labels:
[1] = test system: Radical scavenging activity; assay: Antioxidant activity assessed as DPPH free radical scavenging activity after 30 mins; assay type: functional
How it was run: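 Compound stocks were made in 100% DMSO and serially diluted from 7.81 to 500. DPPH (1 mg/ml in methanol) was added, and plates were shaken gently and kept in the dark for 30 min. Absorbance was read at 517 nm, and % scavenging was calculated versus the control. Results are the mean ± S.E.M. of three runs; IC₅₀ values were calculated.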

RAW264.7 [2] = assay: Antiinflammatory activity in mouse RAW264.7 cells assessed as inhibition of IFN-gamma/LPS-stimulated nitric oxide production after 17 to 20 hrs by Griess assay; assay type: functional, cell-based
How it was run: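 RAW 264.7 cells were grown in DMEM with 10% FBS and 1% penicillin/streptomycin (5% CO₂, 37 °C). At 80–90% confluency they were scraped and seeded at 5 × 10⁴ cells/well. Nitrite was measured by Griess assay, and % NO inhibition was taken relative to the IFN-γ/LPS control. Results are the mean ± S.E.M. of three experiments; IC₅₀ values were computed from these.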

[3] = Antioxidant activity assessed as nitric oxide scavenging activity after 60 min by Griess assay; assay type: functional
How it was run: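 Sodium nitroprusside (10 mM) was incubated alone or with test compounds (7.81–500) for 60 min under light exposure. Nitrite in the mixture was measured by Griess assay, and % NO scavenging was calculated from OD versus the control. Results are the mean ± S.E.M. of three runs; IC₅₀ values were calculated.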

Tyrosinase = molecular target: T1, Tyrosinase (Homo sapiens, UniProt P14679); assay: Inhibition of tyrosinase
T1 sequence (P14679 whole entry): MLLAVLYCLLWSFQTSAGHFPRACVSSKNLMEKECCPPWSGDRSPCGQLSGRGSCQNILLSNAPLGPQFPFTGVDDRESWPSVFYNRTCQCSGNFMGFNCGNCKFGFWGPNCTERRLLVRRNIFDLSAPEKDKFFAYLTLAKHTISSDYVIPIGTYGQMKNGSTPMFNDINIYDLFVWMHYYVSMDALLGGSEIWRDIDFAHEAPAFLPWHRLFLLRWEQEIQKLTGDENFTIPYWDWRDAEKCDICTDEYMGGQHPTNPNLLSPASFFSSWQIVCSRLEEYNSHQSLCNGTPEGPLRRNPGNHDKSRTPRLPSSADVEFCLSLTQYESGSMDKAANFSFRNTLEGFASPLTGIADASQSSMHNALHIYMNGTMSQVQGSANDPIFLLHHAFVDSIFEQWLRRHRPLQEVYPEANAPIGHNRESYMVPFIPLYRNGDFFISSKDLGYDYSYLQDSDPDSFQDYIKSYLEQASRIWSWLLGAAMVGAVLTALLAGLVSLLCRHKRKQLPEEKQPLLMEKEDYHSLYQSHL

[4] = Cytotoxicity against HEMn cells; assay type: cell-based; conditions: human
RAW264.7 [5] = assay: Cytotoxicity against IFN-gamma/LPS-stimulated mouse RAW264.7 cells assessed as cell viability at 50 uM after 17 to 20 hrs by MTT assay; assay type: cell-based; conditions: raw264.7, 50 µM
How it was run: (§1)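 RAW 264.7 cells were cultured and seeded as for the NO assay. In the MTT read-out, cells were incubated for 4 h at 37 °C under 5% CO₂. Formazan was dissolved in DMSO and absorbance read at 570 nm. Viability (%) = OD sample / OD control × 100. Results are the mean ± S.E.M. of three experiments.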

RAW264.7 [6] = assay: Cytotoxicity against IFN-gamma/LPS-stimulated mouse RAW264.7 cells assessed as cell viability at 25 uM after 17 to 20 hrs by MTT assay; assay type: cell-based; conditions: raw264.7, 25 µM; how it was run: as §1
[7] = Mus musculus, RAW264.7, read-out: IC50

Structure (SMILES)	IC50 ([1]; read-out: IC50)	IC50 (RAW264.7 [2]; raw264.7)	IC50 ([3]; read-out: IC50)	IC50 (Tyrosinase; read-out: IC50)	IC50 [1]	IC50 (RAW264.7 [2]; [7])	IC50 [3]	IC50 (Tyrosinase)	further results
COc1ccc(/C=C/C(=O)/C=C/c2ccc(OC)cc2F)c(F)c1	–	–	–	> 250 µM	Not Active	33.1 µM	Not Active	–	–
CC1(C)N([O])C(c2ccccc2)=[N+]([O-])C1(C)C	–	–	0.57 µM	–	–	–	–	–	–
COc1ccc(OC)c(/C=C/C(=O)/C=C/c2cc(OC)ccc2OC)c1	–	–	–	–	Not Active	13.6 µM	Not Active	Not Active	Activity (RAW264.7 [5]): Toxic
COc1cc(/C=C/C(=O)CC(=O)/C=C/c2ccc(O)c(OC)c2)ccc1O [CURCUMIN]	110 µM	–	> 500 µM	–	–	20.4 µM	–	Not Active	–
COC(=O)[C@@H](N)CCCNC(=N)N[N+](=O)[O-] [L-NAME]	–	–	–	–	–	27.1 µM	–	–	–
O=c1c(O)c(-c2ccc(O)c(O)c2)oc2cc(O)cc(O)c12 [QUERCETIN]	41.8 µM	–	–	–	–	–	Not Active	–	–

Second part, led by results:

IC50 ([1]; read-out: IC50)	IC50 (RAW264.7 [2]; raw264.7)	IC50 ([3]; read-out: IC50)	IC50 (Tyrosinase; read-out: IC50)	IC50 [1]	IC50 (RAW264.7 [2]; [7])	IC50 [3]	IC50 (Tyrosinase)	Structure (SMILES)	further results
257 µM	Not Active	> 500 µM	> 250 µM	–	–	–	–	COc1cc(/C=C/C(=O)/C=C/c2ccc(O)c(OC)c2)ccc1O	–
> 500 µM	Not Active	> 500 µM	79 µM	–	–	–	–	O=C(/C=C/c1ccc(O)cc1)/C=C/c1ccc(O)cc1	Activity [4]: Toxic
–	Not Active	–	> 250 µM	Not Active	–	Not Active	–	O=C(/C=C/c1ccc(F)cc1)/C=C/c1ccc(F)cc1	–
> 500 µM	–	> 500 µM	–	–	10.2 µM	–	Not Active	O=C(/C=C/c1ccccc1O)/C=C/c1ccccc1O	Activity (RAW264.7 [5]): Toxic; Activity (RAW264.7 [6]): Toxic
